# An excerpt weighted towards active compounds, which were near 2.6% of everything screened.
# 5HT1E antag = 5-HT1E receptor antagonists, primary screen, cell-based, HTS | CHO 5-HT1E Ga15 NFAT-bla reporter, FRET, antagonist | 65,000 compounds, 0.99% hits | inhibition, % at 6 µM | 5-hydroxytryptamine receptor 1E (Homo sapiens), P28566;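 active = inhibition above a set limit, the mean inhibition across every tested compound plus 3 SD, cut at about 29% in these data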;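 note: signal is the 460 over 535 nm emission ratio of beta-lactamase substrate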
# Target sequence (P28566 whole entry, looked up): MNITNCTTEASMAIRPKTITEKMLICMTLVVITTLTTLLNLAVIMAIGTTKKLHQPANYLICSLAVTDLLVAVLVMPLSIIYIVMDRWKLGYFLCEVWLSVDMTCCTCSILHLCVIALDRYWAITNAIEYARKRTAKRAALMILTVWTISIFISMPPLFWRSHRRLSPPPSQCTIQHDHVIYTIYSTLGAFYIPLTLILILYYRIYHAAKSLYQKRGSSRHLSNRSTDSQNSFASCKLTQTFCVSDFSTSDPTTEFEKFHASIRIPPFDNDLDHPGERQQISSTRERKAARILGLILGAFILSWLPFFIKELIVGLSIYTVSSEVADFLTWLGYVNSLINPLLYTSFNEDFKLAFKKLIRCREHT
# HTR1A agonist = human 5-HT1a receptor agonists, primary screen, cell-based, CHO, Ga15 NFAT-bla reporter; 5-hydroxytryptamine receptor 1A (Homo sapiens), P08908; CHO 5-HT1a Ga15 NFAT-bla reporter, FRET ratio; 0% basal, 100% maximal reference agonist; activation, % at 10 µM; 65,000 compounds, 0.56% hits; AID 567, 2006;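 active = activation above the screen-wide mean activation plus 3 SD, cut at about 19% in these data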
# E coli RNAP = E. coli RNAP inhibitors, biochemical; DNA-directed RNA polymerase subunit beta (Escherichia coli (strain K12)), P0A8V2; E. coli RNA polymerase, fluorescence transcription assay; inhibition, %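 (tested at 10 µM)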; 62,000 compounds, 0.2% hits; AID 559, 2006; in the data active = inhibition above about 20%
# S1P3 ag = human S1P3 receptor agonists, primary screen, cell-based, primary and confirmation, NFAT-BLA reporter; AID 373, 2006; S1P3 NFAT-BLA reporter cells, agonism, FRET ratio; relative to 1 µM S1P, basal subtracted; 60,000 compounds, 0.1% hits; activation, % at 4.5 µM;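 active = activation above the screen-wide mean plus 3 SD, cut at about 4.5% in these data, passing the limit was not always enough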
#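 Measure – % activation relative to 1 µM S1P (100%), per plate · System – stable CHO line with human S1P3, Gα16, NFAT-BLA reporter · Timing – cells plated overnight, compound 4 h 37 °C, substrate 2 h RT · Technique – fluorescent BLA substrate, ex 405 nm, em 460/535 nm ratio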
# 5HT1a antag = human 5-HT1a receptor antagonists, primary screen, cell-based, CHO, Ga15 NFAT-bla reporter; inhibition, % at 10 µM; CHO 5-HT1a Ga15 NFAT-bla reporter, antagonist mode; 5-hydroxytryptamine receptor 1A (Homo sapiens), P08908; 62,000 compounds, 0.68% hits;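 active = inhibition above the mean of all tested compounds plus 3 SD, cut at about 43% in these data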;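 note: receptor stimulated by 5-CT agonist at 100 nM near EC80; beta-lactamase reporter measured by ratiometric fluorescence of a cleavable substrate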
# HTR1E agonist = 5-HT1E receptor agonists, primary screen, cell-based, HTS. 5-hydroxytryptamine receptor 1E (Homo sapiens), P28566. CHO 5-HT1E Ga15 NFAT-bla reporter, FRET; 0% DMSO wells, 100% control agonist wells. activation, % at 6 µM. 65,000 compounds, 0.69% hits. AID 574, 2007;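 active = activation above a set limit, the screen-wide mean activation plus 3 SD, cut at about 8.5% in these data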
# Hits are given with their value; 0 = inactive; - = no result given.
SMILES,5HT1E antag,HTR1A agonist,E coli RNAP,S1P3 ag,5HT1a antag,HTR1E agonist
CCOC(=O)NC1(Nc2ccc(Cl)cn2)Oc2ccccc2O1,0,0,25,0,0,0
Cc1c(/C=N/n2cnnc2)c2ccccc2n1CCOc1ccccc1,34,0,0,0,0,0
O=C(NCc1ccccc1)NC1(C(=O)N2CCCC2)CCCCC1,0,0,0,0,0,89
Cc1ccccc1OCc1nc(-c2ccc(NC(=O)c3ccco3)cc2)no1,0,0,0,-,0,0
O=C(c1cccc(F)c1)N1CCN(c2cccc(Cl)c2)CC1,0,0,0,0,0,0
Fc1cc(Br)ccc1Nc1nc2ccccc2n2nnnc12,0,0,0,0,0,15
O=C(c1cc2ccccc2o1)N1CCN(c2ccccc2Cl)CC1,0,0,0,0,0,0
COc1ccc(NC(=O)CN2CCC(n3c(C)nc4cc(F)ccc43)CC2)c(OC)c1,0,0,-,0,0,0
CCc1cc2c(SCC(=O)c3cccs3)ncnc2s1,0,0,23.5,0,0,0
CCOc1ccccc1CN(Cc1ccco1)S(=O)(=O)c1ccc(-n2cnnn2)c(OC)c1,0,0,0,0,54,0
COc1ccc(OC)c(NS(=O)(=O)c2cccs2)c1,0,0,0,0,0,0
COc1ccc(-c2cc(C(F)(F)F)n3nc(C)cc3n2)cc1,0,0,0,0,0,0
CC(C)OCCCNC(=O)c1cc2c(=O)n(C)c3ccccc3c2n1C,0,0,0,0,0,0
Cc1noc(C)c1S(=O)(=O)N1CCC(C(=O)N2CCN(c3ccc(Cl)cc3)CC2)CC1,0,0,0,-,0,0
O=C(NCCN1CCN(C(=O)c2cccs2)CC1)c1cccs1,0,0,0,0,0,0
Cc1nn(-c2ccccc2)c(OC(=O)c2cccs2)c1S(=O)(=O)c1ccccc1,0,81,0,0,0,0
CCn1c(SCC(=O)Nc2cc3oc4ccccc4c3cc2OC)nnc1-c1cccs1,0,25,0,0,0,0
N#CC1=C(N)Oc2n[nH]c(-c3ccccc3)c2C1c1cccc(OC(=O)N2CCOCC2)c1 (centres undefined),0,0,0,0,0,11
COc1ccc(S(=O)(=O)Nc2cc(Cl)ccc2OC)cc1,30.2,0,0,0,0,0
CCC1(C(=O)OC)NC(c2ccco2)C2C(=O)N(c3ccc(C)cc3)C(=O)C21 (centres undefined),0,0,0,0,0,0
Fc1ccccc1N1CCN(c2nc3ccccc3n3nnnc23)CC1,0,0,0,0,0,0
CCc1nc(SCC(=O)Nc2nccs2)c2oc3ccccc3c2n1,38,0,0,0,0,0
Cc1nc(SCC(=O)Nn2c(-c3ccccc3)nc3ccccc3c2=O)n[nH]1,0,0,0,0,0,0
CC1=C(C(=O)OC2CCCCCCC2)C(c2ccc(O)cc2)NC(=O)N1 (centres undefined),29,0,0,0,0,0
Nc1nonc1/C(=N/O)N1CCN(CCO)CC1,0,0,0,0,0,0
SMILES,5HT1E antag,HTR1A agonist,E coli RNAP,S1P3 ag,5HT1a antag,HTR1E agonist
COC(=O)c1ccc(CSc2nnc(SCc3ccc(C(=O)OC)o3)s2)o1,0,0,0,0,0,0
CC1CCN(Cc2ccc(-c3nn[nH]n3)cc2)CC1,0,0,0,0,0,0
Cn1nnc(-c2ccc(OCc3ccccc3F)cc2)n1,0,0,0,0,0,13
Cc1ccc(-n2c(SCC(=O)N3CCOCC3)nnc2-c2cccnc2)cc1C,0,0,0,0,0,44
CC(OC(=O)C1CCN(S(=O)(=O)c2ccccc2)CC1)C(=O)Nc1ncc(Cl)cc1Cl (centres undefined),0,0,0,0,0,0
CCN1CCCC1CNC(=O)c1nn(-c2ccc(C)cc2)c(=O)c2c1c1ccccc1n2C (centres undefined),0,0,0,0,0,37
CCC(C)(C)n1nnnc1CN(Cc1ccc(Cl)cc1)Cc1ccco1,0,0,0,0,0,0
COC(=O)c1ccccc1COn1c(=O)c(C)[n+]([O-])c2ccccc21,0,0,0,0,0,0
O=C(CN1C(=O)CC(c2ccco2)Sc2ccccc21)NCC1CCCO1 (centres undefined),0,0,0,0,0,0
NC/C(=N\O)c1ccc(Cl)cc1Cl,0,0,0,0,0,13.2
Cc1cc(-c2nnc(-c3cc4ccccc4oc3=O)o2)c(C)n1-c1ccccc1,0,0,0,-,0,0
c1ccc(N2CCN(Cc3ccsc3)CC2)nc1,0,0,0,0,0,0
CC1=C/C(=C/N(C)c2ccccc2)C(=O)S1,0,0,0,0,44.3,0
COc1ccc(OC)c(NC(=O)C2CCCCC2C(=O)O)c1 (centres undefined),0,0,0,0,0,15.1
Cc1ccccc1OCc1nc(-c2ccc(NC(=O)c3ccc4c(c3)OCO4)cc2)no1,0,0,0,0,0,9.2
CCOC(=O)c1c(-c2ccc(C)o2)csc1NC(=O)COC(=O)c1cccs1,0,0,0,0,50,0
Cc1cccc(C(=O)NCCN2CCN(c3ccccc3)CC2)c1,0,52.0,0,0,0,0
COc1cc(CN2CCC(C(=O)N3CCN(c4ccccc4F)CC3)CC2)cc(OC)c1O,0,0,0,0,0,0
CCOC(=O)C1CCN(C(=O)Cc2c(C(=O)O)n(C)c3ccccc23)CC1,0,0,0,0,0,117
O=C(NC1CCCCC1)C(c1ccccc1F)N(Cc1ccco1)C(=O)Cn1nnc2ccccc21 (centres undefined),0,0,0,0,54.7,0
Cn1c(C(=O)NCCCN2CCN(c3ccccc3F)CC2)cc2c(=O)n(C)c3ccccc3c21,0,0,0,0,73,18
O=C(NCC1CCCO1)C1CCCN(c2ncccn2)C1 (centres undefined),0,0,0,0,0,0
COc1ccccc1NC(=O)CSc1ncnc2c1oc1ccccc12,36,0,0,0,0,0
Cc1ccc2c(c1)c(C)c(C)n2CC(O)CN1CCOCC1 (centres undefined),0,0,-,-,0,0
Fc1ccc(-c2noc(C3CCN(Cc4cccnc4)CC3)n2)cc1,0,0,0,0,0,0
CCOC(=O)c1ccccc1NC(=O)c1ccc(NS(C)(=O)=O)cc1,33.9,0,0,0,0,0

# Screening results as filed in PubChem.
